Laboratory results taken from ChEMBL document CHEMBL3098105, “7,7'-Diazaindirubin--a small molecule inhibitor of casein kinase 2 in vitro and in cells” (Bioorg Med Chem, 2014).
pIC50: −log10 of the molar value.

Key:
[1] = target: RAF proto-oncogene serine/threonine-protein kinase (Homo sapiens) (UniProt P04049); assay: Inhibition of human c-RAF assessed as residual activity at 1 uM relative to control
[2] = target: Protein kinase C beta type (Homo sapiens) (UniProt P05771); assay: Inhibition of human PKCbeta1 assessed as residual activity at 1 uM relative to control
[3] = target: Serine/threonine-protein kinase MARK1 (Homo sapiens) (UniProt Q9P0L2); assay: Inhibition of human MARK1 assessed as residual activity at 1 uM relative to control
[4] = target: SRSF protein kinase 2 (Homo sapiens) (UniProt P78362); assay: Inhibition of human SRPK2 assessed as residual activity at 1 uM relative to control
[5] = target: Serine/threonine-protein kinase PAK 3 (Homo sapiens) (UniProt O75914); assay: Inhibition of human PAK3 assessed as residual activity at 1 uM relative to control
[6] = target: Ephrin type-B receptor 4 (Homo sapiens) (UniProt P54760); assay: Inhibition of human EphB4 assessed as residual activity at 1 uM relative to control
[7] = target: Cyclin-dependent kinase 1/cyclin B1 (Homo sapiens) (UniProt P06493+P14635); assay: Inhibition of human CDK1/cyclinB assessed as residual activity at 1 uM relative to control; assay type: protein-complex assay
[8] = target: Serine/threonine-protein kinase D2 (Homo sapiens) (UniProt Q9BZL6); assay: Inhibition of human PKD2 assessed as residual activity at 1 uM relative to control
[9] = target: T1, Muscle, skeletal receptor tyrosine-protein kinase (Homo sapiens) (UniProt O15146); assay: Inhibition of MUSK (unknown origin) assessed as residual activity at 10 uM relative to control
T1 sequence (whole entry): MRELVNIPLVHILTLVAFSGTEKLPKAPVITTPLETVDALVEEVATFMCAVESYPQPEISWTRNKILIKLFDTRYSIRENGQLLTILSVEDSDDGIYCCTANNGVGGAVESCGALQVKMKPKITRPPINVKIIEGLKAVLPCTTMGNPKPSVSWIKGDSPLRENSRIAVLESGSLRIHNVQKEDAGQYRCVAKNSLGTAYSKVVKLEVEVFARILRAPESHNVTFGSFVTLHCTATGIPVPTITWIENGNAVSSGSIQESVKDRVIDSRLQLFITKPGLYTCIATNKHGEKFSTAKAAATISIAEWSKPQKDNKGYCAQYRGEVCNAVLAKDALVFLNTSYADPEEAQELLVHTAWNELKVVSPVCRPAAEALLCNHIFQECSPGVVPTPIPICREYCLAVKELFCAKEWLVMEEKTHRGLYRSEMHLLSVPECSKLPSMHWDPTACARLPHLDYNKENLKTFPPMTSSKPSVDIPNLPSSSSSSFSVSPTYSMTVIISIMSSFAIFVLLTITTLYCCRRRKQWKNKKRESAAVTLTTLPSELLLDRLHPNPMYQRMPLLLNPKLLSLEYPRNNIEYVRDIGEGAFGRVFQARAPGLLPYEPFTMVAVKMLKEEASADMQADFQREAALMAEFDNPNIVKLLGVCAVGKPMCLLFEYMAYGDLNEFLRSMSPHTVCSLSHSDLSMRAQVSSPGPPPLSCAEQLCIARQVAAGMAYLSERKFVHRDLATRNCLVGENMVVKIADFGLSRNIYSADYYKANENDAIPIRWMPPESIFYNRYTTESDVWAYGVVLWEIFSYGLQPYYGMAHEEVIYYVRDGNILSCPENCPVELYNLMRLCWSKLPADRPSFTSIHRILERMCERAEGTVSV

[10] = target: Focal adhesion kinase 1 (Homo sapiens) (UniProt Q05397); assay: Inhibition of FAK fl (unknown origin) assessed as residual activity at 10 uM relative to control
[11] = target: Serine/threonine-protein kinase PAK 2 (Homo sapiens) (UniProt Q13177); assay: Inhibition of human PAK2 assessed as residual activity at 1 uM relative to control
[12] = target: Serine/threonine-protein kinase 4 (Homo sapiens) (UniProt Q13043); assay: Inhibition of human MST1 assessed as residual activity at 1 uM relative to control
[13] = Antiproliferative activity against human LXFL 529L cells after 3 days by SRB assay; assay type: functional, cell-based; settings: 72 h
How it was run: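 Cells grown at 37 °C, 5% CO2, with 10% heat-inactivated FBS: LXFL529L in RPMI 1640, MCF7 and HT29 in DMEM. Seeded, allowed 24 h growth, then exposed to the drug at various concentrations for 3 days in serum medium. Fixed with TCA for 1 h at 4 °C, stained with 0.4% SRB, eluted in 10 mM Tris pH 10.5, read at 570 nm as % T/C. IC50 taken from dose–response curves of at least three independent experiments.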

[14] = target: G protein-coupled receptor kinase 6 (Homo sapiens) (UniProt P43250); assay: Inhibition of human GRK6 assessed as residual activity at 1 uM relative to control
[15] = target: Aurora kinase C (Homo sapiens) (UniProt Q9UQB9); assay: Inhibition of Aurora-C (unknown origin) assessed as residual activity at 10 uM relative to control
[16] = target: Ephrin type-A receptor 4 (Homo sapiens) (UniProt P54764); assay: Inhibition of human EphA4 assessed as residual activity at 1 uM relative to control
[17] = target: Macrophage colony-stimulating factor 1 receptor (Homo sapiens) (UniProt P07333); assay: Inhibition of human Fms assessed as residual activity at 1 uM relative to control
[18] = target: Tyrosine-protein kinase Lyn (Homo sapiens) (UniProt P07948); assay: Inhibition of human Lyn assessed as residual activity at 1 uM relative to control
[19] = target: Cyclin-dependent kinase 5/CDK5 activator 1 (Homo sapiens) (UniProt Q00535+Q15078); assay: Inhibition of CDK5/p35NCK (unknown origin) assessed as residual activity at 10 uM relative to control; assay type: protein-complex assay
[20] = target: Focal adhesion kinase 1 (Homo sapiens) (UniProt Q05397); assay: Inhibition of human FAK assessed as residual activity at 1 uM relative to control
[21] = target: Tyrosine-protein kinase ZAP-70 (Homo sapiens) (UniProt P43403); assay: Inhibition of human ZAP-70 assessed as residual activity at 1 uM relative to control
[22] = target: Tyrosine-protein kinase JAK3 (Homo sapiens) (UniProt P52333); assay: Inhibition of human JAK3 assessed as residual activity at 1 uM relative to control
[23] = target: Ephrin type-B receptor 2 (Homo sapiens) (UniProt P29323); assay: Inhibition of human EphB2 assessed as residual activity at 1 uM relative to control
[24] = target: Tyrosine-protein kinase Blk (Mus musculus) (UniProt P16277); assay: Inhibition of mouse Blk assessed as residual activity at 1 uM relative to control
[25] = target: Receptor tyrosine-protein kinase erbB-4 (Homo sapiens) (UniProt Q15303); assay: Inhibition of human ErbB4 assessed as residual activity at 1 uM relative to control
Homo sapiens = species on record: Homo sapiens; assay: Inhibition of S6K (unknown origin) assessed as residual activity at 10 uM relative to control

Sequence of Focal adhesion kinase 1 (Homo sapiens) (Q05397 2-1052 limits assumed): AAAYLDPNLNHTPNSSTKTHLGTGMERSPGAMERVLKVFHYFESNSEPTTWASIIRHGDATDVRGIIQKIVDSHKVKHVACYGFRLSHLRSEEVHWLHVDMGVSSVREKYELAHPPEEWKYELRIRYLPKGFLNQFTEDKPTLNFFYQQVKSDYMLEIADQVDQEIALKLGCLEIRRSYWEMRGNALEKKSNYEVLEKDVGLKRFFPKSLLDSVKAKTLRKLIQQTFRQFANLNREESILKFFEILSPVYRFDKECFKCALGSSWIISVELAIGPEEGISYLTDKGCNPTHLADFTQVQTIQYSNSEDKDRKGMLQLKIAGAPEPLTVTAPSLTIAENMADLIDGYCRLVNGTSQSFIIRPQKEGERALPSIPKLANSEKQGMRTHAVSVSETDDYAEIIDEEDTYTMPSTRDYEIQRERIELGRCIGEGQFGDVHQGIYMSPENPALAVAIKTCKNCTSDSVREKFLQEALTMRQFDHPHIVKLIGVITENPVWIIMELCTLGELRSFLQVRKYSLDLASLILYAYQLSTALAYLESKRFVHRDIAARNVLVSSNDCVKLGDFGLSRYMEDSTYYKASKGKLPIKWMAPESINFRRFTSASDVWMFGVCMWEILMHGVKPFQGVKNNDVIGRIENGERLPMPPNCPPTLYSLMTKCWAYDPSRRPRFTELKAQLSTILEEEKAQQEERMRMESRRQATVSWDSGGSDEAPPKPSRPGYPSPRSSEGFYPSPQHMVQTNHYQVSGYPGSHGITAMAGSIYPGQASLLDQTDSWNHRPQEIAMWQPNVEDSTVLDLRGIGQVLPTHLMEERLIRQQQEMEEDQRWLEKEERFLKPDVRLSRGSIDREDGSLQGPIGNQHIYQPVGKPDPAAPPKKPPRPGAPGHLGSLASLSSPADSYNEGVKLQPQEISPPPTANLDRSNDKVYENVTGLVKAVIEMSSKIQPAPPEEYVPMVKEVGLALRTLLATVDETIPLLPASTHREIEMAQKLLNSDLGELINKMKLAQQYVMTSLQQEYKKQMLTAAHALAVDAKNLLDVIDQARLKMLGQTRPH
Sequence of Receptor tyrosine-protein kinase erbB-4 (Homo sapiens) (Q15303 whole entry): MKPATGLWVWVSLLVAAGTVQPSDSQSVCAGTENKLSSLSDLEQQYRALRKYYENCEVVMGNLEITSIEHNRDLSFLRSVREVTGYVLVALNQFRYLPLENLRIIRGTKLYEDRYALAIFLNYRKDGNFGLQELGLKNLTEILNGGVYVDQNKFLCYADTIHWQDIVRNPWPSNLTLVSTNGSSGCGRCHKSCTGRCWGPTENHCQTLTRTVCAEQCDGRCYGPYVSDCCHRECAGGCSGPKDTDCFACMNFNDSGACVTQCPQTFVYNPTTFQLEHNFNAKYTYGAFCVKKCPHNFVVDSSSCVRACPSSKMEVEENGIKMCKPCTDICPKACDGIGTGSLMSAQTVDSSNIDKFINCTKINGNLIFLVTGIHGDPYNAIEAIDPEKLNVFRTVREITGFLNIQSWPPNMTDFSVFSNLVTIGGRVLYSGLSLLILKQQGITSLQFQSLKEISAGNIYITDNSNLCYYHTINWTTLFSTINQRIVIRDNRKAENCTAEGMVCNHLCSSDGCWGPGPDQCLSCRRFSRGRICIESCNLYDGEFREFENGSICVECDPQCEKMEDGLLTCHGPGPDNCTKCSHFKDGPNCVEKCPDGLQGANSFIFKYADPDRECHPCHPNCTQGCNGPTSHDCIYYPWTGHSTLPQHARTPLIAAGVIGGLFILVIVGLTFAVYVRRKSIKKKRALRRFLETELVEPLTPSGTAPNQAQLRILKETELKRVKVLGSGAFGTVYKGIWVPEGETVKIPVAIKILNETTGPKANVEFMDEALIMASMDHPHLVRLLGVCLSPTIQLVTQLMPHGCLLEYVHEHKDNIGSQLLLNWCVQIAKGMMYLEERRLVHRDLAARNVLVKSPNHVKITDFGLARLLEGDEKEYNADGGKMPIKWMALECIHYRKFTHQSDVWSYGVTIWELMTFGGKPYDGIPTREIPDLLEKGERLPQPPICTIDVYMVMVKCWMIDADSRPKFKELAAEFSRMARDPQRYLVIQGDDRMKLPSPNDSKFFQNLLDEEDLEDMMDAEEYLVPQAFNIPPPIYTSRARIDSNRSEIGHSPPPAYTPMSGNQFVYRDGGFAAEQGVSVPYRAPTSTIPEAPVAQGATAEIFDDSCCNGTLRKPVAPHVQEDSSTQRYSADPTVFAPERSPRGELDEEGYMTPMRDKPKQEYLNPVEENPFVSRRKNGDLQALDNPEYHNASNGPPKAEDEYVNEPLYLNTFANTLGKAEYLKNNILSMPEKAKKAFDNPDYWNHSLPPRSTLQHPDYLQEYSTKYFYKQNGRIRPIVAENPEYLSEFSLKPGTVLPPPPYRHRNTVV
Sequence of Tyrosine-protein kinase ZAP-70 (Homo sapiens) (P43403 whole entry): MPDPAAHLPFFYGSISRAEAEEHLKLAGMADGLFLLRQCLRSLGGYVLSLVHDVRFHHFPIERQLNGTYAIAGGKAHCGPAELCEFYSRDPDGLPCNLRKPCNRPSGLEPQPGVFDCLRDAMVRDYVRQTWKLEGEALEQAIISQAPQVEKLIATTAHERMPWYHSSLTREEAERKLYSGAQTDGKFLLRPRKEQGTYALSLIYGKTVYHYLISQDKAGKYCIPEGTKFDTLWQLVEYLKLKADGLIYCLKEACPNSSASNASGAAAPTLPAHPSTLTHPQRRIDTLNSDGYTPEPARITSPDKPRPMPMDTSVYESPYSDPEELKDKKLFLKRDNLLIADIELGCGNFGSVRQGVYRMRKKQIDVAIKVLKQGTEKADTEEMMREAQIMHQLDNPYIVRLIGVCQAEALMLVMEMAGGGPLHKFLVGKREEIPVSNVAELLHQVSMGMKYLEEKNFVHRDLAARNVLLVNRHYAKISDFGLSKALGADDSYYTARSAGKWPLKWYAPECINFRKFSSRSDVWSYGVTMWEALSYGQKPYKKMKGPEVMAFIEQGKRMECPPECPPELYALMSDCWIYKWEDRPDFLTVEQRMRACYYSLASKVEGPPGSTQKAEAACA
Sequence of Macrophage colony-stimulating factor 1 receptor (Homo sapiens) (P07333 whole entry): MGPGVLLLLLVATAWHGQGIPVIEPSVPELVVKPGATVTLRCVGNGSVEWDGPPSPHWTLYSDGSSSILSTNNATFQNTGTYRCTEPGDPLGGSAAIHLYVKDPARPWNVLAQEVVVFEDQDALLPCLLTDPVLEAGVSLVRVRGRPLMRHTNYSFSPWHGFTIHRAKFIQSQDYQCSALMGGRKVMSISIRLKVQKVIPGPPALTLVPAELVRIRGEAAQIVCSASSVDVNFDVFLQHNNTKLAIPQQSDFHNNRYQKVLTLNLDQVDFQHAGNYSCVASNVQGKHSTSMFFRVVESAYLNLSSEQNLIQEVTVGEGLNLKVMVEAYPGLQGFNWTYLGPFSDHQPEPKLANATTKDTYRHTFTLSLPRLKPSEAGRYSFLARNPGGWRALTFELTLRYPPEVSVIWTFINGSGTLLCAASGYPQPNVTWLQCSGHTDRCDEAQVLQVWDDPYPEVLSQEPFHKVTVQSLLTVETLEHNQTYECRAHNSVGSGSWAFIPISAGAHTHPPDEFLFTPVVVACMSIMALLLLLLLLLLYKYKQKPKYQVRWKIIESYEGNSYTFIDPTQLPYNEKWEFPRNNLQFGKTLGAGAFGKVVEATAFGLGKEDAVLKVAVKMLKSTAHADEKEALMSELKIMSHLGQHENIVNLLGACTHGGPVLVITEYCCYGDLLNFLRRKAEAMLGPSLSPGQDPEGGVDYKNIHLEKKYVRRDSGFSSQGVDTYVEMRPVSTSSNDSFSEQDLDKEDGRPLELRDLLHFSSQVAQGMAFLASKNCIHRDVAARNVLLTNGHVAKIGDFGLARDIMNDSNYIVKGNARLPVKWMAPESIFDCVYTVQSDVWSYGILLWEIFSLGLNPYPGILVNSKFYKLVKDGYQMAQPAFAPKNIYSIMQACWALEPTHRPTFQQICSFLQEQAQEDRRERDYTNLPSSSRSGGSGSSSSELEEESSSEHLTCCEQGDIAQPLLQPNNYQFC
Sequence of Ephrin type-B receptor 2 (Homo sapiens) (P29323 whole entry): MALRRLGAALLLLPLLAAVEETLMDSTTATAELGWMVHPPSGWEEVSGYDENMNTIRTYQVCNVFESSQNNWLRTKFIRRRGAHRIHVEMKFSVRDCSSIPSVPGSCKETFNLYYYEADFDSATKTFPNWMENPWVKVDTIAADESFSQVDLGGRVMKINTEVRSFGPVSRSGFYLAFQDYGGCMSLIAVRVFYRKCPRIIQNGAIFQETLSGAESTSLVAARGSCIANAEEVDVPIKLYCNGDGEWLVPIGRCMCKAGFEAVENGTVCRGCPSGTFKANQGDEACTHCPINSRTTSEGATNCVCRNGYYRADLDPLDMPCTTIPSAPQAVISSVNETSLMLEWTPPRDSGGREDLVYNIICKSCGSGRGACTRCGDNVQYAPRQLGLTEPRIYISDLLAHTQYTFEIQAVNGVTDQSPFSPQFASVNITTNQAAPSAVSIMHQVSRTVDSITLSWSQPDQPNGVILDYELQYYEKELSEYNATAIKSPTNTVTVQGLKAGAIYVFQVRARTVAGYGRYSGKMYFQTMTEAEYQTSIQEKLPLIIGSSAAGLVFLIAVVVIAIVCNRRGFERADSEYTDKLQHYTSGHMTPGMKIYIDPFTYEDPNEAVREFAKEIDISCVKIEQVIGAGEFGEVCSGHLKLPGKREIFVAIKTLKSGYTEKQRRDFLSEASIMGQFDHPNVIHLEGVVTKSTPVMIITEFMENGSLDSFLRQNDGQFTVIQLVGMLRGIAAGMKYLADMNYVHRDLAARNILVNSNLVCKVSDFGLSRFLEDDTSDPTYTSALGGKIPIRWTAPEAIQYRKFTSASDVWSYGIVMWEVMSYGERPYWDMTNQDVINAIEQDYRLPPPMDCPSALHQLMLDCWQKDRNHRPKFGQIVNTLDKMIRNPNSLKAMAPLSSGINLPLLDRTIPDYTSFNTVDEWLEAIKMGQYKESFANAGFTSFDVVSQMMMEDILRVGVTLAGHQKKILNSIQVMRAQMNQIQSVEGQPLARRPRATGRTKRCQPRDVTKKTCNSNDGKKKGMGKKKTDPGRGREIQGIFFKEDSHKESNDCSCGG

## O=C1Nc2ncccc2/C1=C1/Nc2ncccc2C1=O
[1]
  Activity: 73%
[2]
  Activity: 105%
[3]
  Activity: 107%
[4]
  Activity: 108%
[5]
  Activity: 111%
[6]
  Activity: 116%
[7]
  Activity: 101%
[8]
  Activity: 100%
[9]
  Activity: 98%
[10]
  Activity: 63%
[11]
  Activity: 124%
[12]
  Activity: 96%
[13]
  pIC50: 7.22
[14]
  Activity: 94%
[15]
  Activity: 76%
[16]
  Activity: 78%
[17]
  Activity: 91%
[18]
  Activity: 123%
[19]
  Activity: 104%
[20]
  Activity: 110%
[21]
  Activity: 78%
[22]
  Activity: 85%
[23]
  Activity: 127%
[24]
  Activity: 113%
[25]
  Activity: 121%
Homo sapiens
  Activity: 99%
